Values after ≈ are worked out from the molar mass of the structure shown.
Assays:
[1] = Solubility at 25 degC of compound (diluted from DMSO) in PBS at pH 7.4 determined after 24h (1h sonication, 22h shaking, 1h sonication) by LCMS/MS; format: physicochemical
[2] = Mean plasma concentration at 24h in Swiss albino male mice at […] per compound (administered orally in a mixture of 5 compounds to 3 mice) assessed by LCMS/MS.; format: ADME, organism-based; conditions: mouse, po
[3] = Plasma protein binding determined at 10uM by LC-MS/MS.; conditions: mouse
[4] = Percentage of parent compound remaining after incubation for 30 minutes with cyropreserved mouse hepatocytes at a concentration of 1uM compound and […], determined by LCMS; format: ADME, tissue-based, Hepatocyte; conditions: cryopreserved mouse hepatocytes, read-out: Stability
How it was run: (§1)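 Compound was incubated at 1 µM final (2 µM working solution mixed 1:1 with hepatocyte suspension) in supplemented KHB pH 7.4. Conditions: 37 °C, 5% CO2, gentle mixing, duplicates. Reaction quenched with ice-cold acetonitrile containing standard; analysed by LC-MS/MS. % remaining = AUC at t / AUC at T0.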

[5] = Mean plasma concentration at 4h in Swiss albino male mice at […] per compound (administered orally in a mixture of 5 compounds to 3 mice) assessed by LCMS/MS.; format: ADME, organism-based; conditions: mouse, po
[6] = Mean volume of distribution at steady state in Swiss albino male mice at 1 mg/kg per compound (administered iv in a mixture of 5 compounds to 3 mice) assessed by LCMS/MS.; format: ADME, organism-based; conditions: mouse, in vivo, read-out: Volume
How it was run: (§2)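 Male Swiss albino mice (~30 g), 3 per experiment, mostly dosed as mixtures of 5 compounds iv via the lateral tail vein. Vehicle: 10% DMSO/90% 50 mM Na2HPO4 with 0.5% Tween-80. Plasma stored at −20 °C and quantified by LC-MS after acetonitrile precipitation.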

[7] = Mean oral bioavailability in Swiss albino male mice at […] per compound (administered in a mixture of 5 compounds to 3 mice) assessed by LCMS/MS.; note: dose 2.5 mg/kg; format: ADME, organism-based; conditions: mouse, in vivo
[8] = Mean observed clearance in Swiss albino male mice at 1 mg/kg per compound (administered iv in a mixture of 5 compounds to 3 mice) assessed by LCMS/MS.; format: ADME, organism-based; conditions: male, Swiss albino, mouse, in vivo, read-out: Clearance (converted)
How it was run: as §2, with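 “Tween-80. Blood sampled at 5, 15, 30 min and 1, 2, 4, 8, 24 h.” for “Tween-80.”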

[9] = Partition coefficient of compound between n-octanol and PBS (pH7.4); format: physicochemical; conditions: octanol/water, pH 7.4
How it was run: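 Shake-flask method using octanol and PBS pH 7.4, each pre-saturated with the other. Compound was shaken 2 h at 850 rpm, 25 °C, then the phases were separated by centrifugation and both layers diluted and analysed by LC-MS/MS. LogD = log(octanol AUC × relative dilution / buffer AUC).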

[10] = Mean half-life in Swiss albino male mice at 1 mg/kg per compound (administered iv in a mixture of 5 compounds to 3 mice) assessed by LCMS/MS.; format: ADME, organism-based; conditions: mouse, in vivo; how it was run: as §2
[11] = Mean time to peak plasma concentration in Swiss albino male mice at […] per compound (administered orally in a mixture of 5 compounds to 3 mice) assessed by LCMS/MS.; format: ADME, organism-based; conditions: mouse, po
[12] = Mean AUC inf in Swiss albino male mice at 1 mg/kg per compound (administered iv in a mixture of 5 compounds to 3 mice) assessed by LCMS/MS.; format: ADME, organism-based; conditions: male, Swiss albino, mouse, in vivo
How it was run: as §2, with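 “Tween-80. Blood sampled at 5, 15, 30 min and 1, 2, 4, 8, 24 h.” for “Tween-80.”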

Schistosoma mansoni [13] = experiment: Concentration required to kill 50% of 21 day old worms 5 days after drug treatment.; format: functional, organism-based; conditions: Puerto Rican, 120 h
How it was run: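 Juvenile S. mansoni (Puerto Rican strain) were perfused from CD1 mice 3 weeks post-infection and washed. They were cultured 6–8 per well in 200 µL DMEM with 2 mM glutamine, penicillin/streptomycin and 10% FCS at 37 °C, 5% CO2. Viability of individual worms was scored on day 5 after dosing (120 h).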

Schistosoma mansoni [14] = experiment: Concentration required to kill 50% of 42 day old worms 5 days after drug treatment.; format: functional, organism-based; conditions: Puerto Rican, 120 h
How it was run: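 Adult S. mansoni were perfused from CD1 mice 6 weeks post-infection and washed. They were cultured 3 pairs per well in 1 mL DMEM with 2 mM glutamine, penicillin/streptomycin and 10% FCS […] at 37 °C, 5% CO2. Viability of individual worms was scored on day 5 (120 h).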

[15] = Percentage of parent compound remaining after incubation for 30 minutes with cyropreserved human hepatocytes at a concentration of 1uM compound and 1 million cells/uL, determined by LCMS/MS; format: ADME, tissue-based, Hepatocyte; conditions: cryopreserved human hepatocytes, read-out: Stability; how it was run: as §1
[16] = Plasma protein binding determined at 1uM by LC-MS/MS.; format: ADME, cell-free
[17] = Concentration required to kill 50% MRC-5 cells as detected by Alamar blue staining; format: toxicity, cell-based, MRC5; conditions: homo sapiens, read-out: TC50 (the source's name)
Schistosoma haematobium = experiment: Concentration required to kill 50% of 84 day old worms 5 days after drug treatment.; format: functional, organism-based; conditions: Egyptian, 120 h
[18] = Plasma protein binding determined at 10uM by LC-MS/MS.; format: ADME, cell-free
How it was run: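 Equilibrium dialysis of plasma spiked at 10 µM (0.1% DMSO) against PBS pH 7.4, 6 h at 37 °C, duplicates. Both chambers analysed by LC-MS/MS after acetonitrile precipitation. % free = buffer/plasma area ratio; recovery also calculated.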

[19] = Concentration required to kill 50% HepG2 cells as detected by MTT staining; format: toxicity, cell-based; conditions: homo sapiens, read-out: TC50 (the source's name)
[20] = Concentration of drug in plasma at 4h following oral drug adminstration at given dose. Determined by LCMS/MS; format: ADME, organism-based; conditions: CD1, mouse
How it was run: (§3)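 Plasma sampled from the mice of the efficacy experiments, each animal sampled once: one animal per group at 1, 4 and 8 h, two per group at 24 h. Plasma prepared by acetonitrile protein precipitation and analysed by LC-MS against a 10-point calibration line spiked in blank matrix, with QCs at three or more levels.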

[21] = Percentage of parent compound remaining after incubation for 90 minutes with cyropreserved mouse hepatocytes at a concentration of 1uM compound and […], determined by LCMS; format: ADME, tissue-based, Hepatocyte; conditions: cryopreserved mouse hepatocytes, read-out: Stability; how it was run: as §1
[22] = Concentration of drug in plasma at 24h following oral drug adminstration at given dose. Determined by LCMS/MS; format: ADME, organism-based; conditions: CD1, mouse; how it was run: as §3
Schistosoma mansoni [23] = experiment: Percentage of worms remaining following treatment of female CD1 mice infected with S. mansoni worms (21 day old - juvenile or 42 day old - adult) with compound by oral gavage. Worms were recovered by portal perfusion with citrate saline 8-14 days post treatment and counted. Percentages are from a mean of 5 or 6 animals.; format: functional, Mus musculus; design: concentration or dose not given beside the values
How it was run: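 Female CD1 mice were infected subcutaneously with 150 cercariae and treated at day 21 (juvenile) or day 42 (adult). Single oral gavage, or two doses 12 h apart, given in 7% Tween-80/3% ethanol/water (sonicated) or in 1:19 DMSO:corn oil. Controls received vehicle only. Worm recoveries are group means, n = 5–6.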

[24] = male, Swiss albino, read-out: Bioavailability

solubility kinetic at 24 h [1]	concentration at 24 h [2]	Binding [3]	remaining at 0.5 h, 1 µM [4]	concentration at 4 h [5]	Vd [6]	bioavailability [7, 24]	clearance [8]	Lipophilicity [9]	half-life [10]	Tmax [11]	AUC(0-inf) [12]	remaining at 0.5 h, 1 µM [15]	Binding ([18]; mouse)	Structure (SMILES)	EC50 (Schistosoma mansoni [13])	EC50 (Schistosoma mansoni [14])	CC50 [19]	other results
1.2 µM (≈ 0.51 µg/mL)	0.1 ng/mL	99.9319%	41.3%	1.88 ng/mL	4.58 L/kg	3.64%	108 mL/min/kg	4.62 =	62.4 min	15 min	77.9 ng·h/mL	–	–	COc1ccc(-c2c(C3CC3)nc3cnc(-c4cccc(C(F)(F)F)c4)cn23)cc1O	62.5 nM	71.5 nM	–	–
2 µM (≈ 0.747 µg/mL)	0.1 ng/mL	–	32.9%	0.1 ng/mL	1.33 L/kg	–	168 mL/min/kg	4.95 =	10.3 min	15 min	49.9 ng·h/mL	31%	–	Oc1ccc(-c2cnc3cnc(-c4cccc(C(F)(F)F)c4)cn23)c(F)c1	2120 nM	2320 nM	–	Binding ([16]; human): 99.88%; Binding ([16]; mouse): 99.76%; CC50 [17]: > 38300 nM
2.5 µM (≈ 1.11 µg/mL)	0.1 ng/mL	99.9485%	54.5%	5.08 ng/mL	3.75 L/kg	8.28%	58.8 mL/min/kg	5.7 =	96 min	15 min	143 ng·h/mL	–	–	COc1ccc(-c2c(C(C)C)nc3cnc(-c4ccc(F)c(C(F)(F)F)c4)cn23)cc1O	177 nM	< 48.8 nM	–	–
0.467 µM (≈ 0.188 µg/mL)	0.1 ng/mL	98.4537%	31.9%	1.11 ng/mL	2.98 L/kg	6.57%	173 mL/min/kg	4.33 =	19.9 min	15 min	48.3 ng·h/mL	–	–	COc1ccc(-c2c(C(C)C)nc3cnc(-c4ccnc(N(C)C)c4)cn23)cc1O	< 939 nM	–	–	–
0.643 µM (≈ 0.29 µg/mL)	10.5 ng/mL	–	68%	130 ng/mL	6.81 L/kg	84.8%	17 mL/min/kg	5.49 =	446 min	30 min	490 ng·h/mL	–	99.95%	COc1cc(-c2c(C(C)C)nc3cnc(-c4cccc(C(F)(F)F)c4)cn23)cc2cn[nH]c12	527 nM	428 nM	–	EC50 (Schistosoma haematobium): 149 nM; Binding ([16]; mouse): 100%
17.5 µM (≈ 7.02 µg/mL)	0.1 ng/mL	–	39%	4.15 ng/mL	2.17 L/kg	7.35%	58.2 mL/min/kg	3.76 =	33.6 min	15 min	144 ng·h/mL	–	99.87%	CCc1nc2cnc(-c3cccc(C(F)(F)F)c3)cn2c1-c1ccc(O)cc1F	85.9 nM	< 140 nM	18700 nM	EC50 (Schistosoma haematobium): 151 nM; CC50 [17]: 17500 nM
1.83 µM (≈ 0.811 µg/mL)	21.4 ng/mL	–	–	676 ng/mL	1.37 L/kg	82.7%	4.02 mL/min/kg	–	–	120 min	2080 ng·h/mL	–	–	CCc1nc2cnc(-c3ccc(F)c(C(F)(F)F)c3)cn2c1-c1ccc2[nH]ncc2c1F	87 nM	45 nM	13100 nM	concentration at 4 h [20]: 705 ng/mL; remaining at 1.5 h, 1 µM [21]: 85%; concentration at 24 h [22]: 50.5 ng/mL; Efficacy (Schistosoma mansoni [23]): 89.6%
1.52 µM (≈ 0.668 µg/mL)	18 ng/mL	–	93.9%	194 ng/mL	3.44 L/kg	63.2%	9.15 mL/min/kg	4.56 =	362 min	30 min	929 ng·h/mL	83.1%	99.975%	CC(C)c1nc2cnc(-c3cccc(C(F)(F)F)c3)cn2c1-c1ccc2[nH]ncc2c1F	51.7 nM	30.7 nM	15100 nM	Binding ([18]; human): 99.997%
1.11 µM (≈ 0.47 µg/mL)	9.8 ng/mL	–	53.6%	289 ng/mL	2.91 L/kg	88.5%	10.2 mL/min/kg	5.37 =	216 min	15 min	844 ng·h/mL	34.3%	99.865%	Cc1nc2cnc(-c3ccc(F)c(C(F)(F)F)c3)cn2c1-c1c(F)cc(O)cc1F	124 nM	118 nM	7560 nM	EC50 (Schistosoma haematobium): 41.5 nM; Binding ([16]; mouse): 99.8779%; Binding ([18]; human): 99.9645%
–	–	–	–	359 ng/mL	–	–	–	5.6 =	–	120 min	–	–	100%	Fc1ccc(-c2cn3c(-c4ccc5[nH]ncc5c4F)c(C(F)(F)F)nc3cn2)cc1C(F)(F)C(F)(F)F	–	–	11700 nM	concentration at 4 h [20]: 556 ng/mL; Efficacy (Schistosoma mansoni [23]): 1.84%; bioavailability [7]: 170%
1.95 µM (≈ 0.777 µg/mL)	0.1 ng/mL	99.8676%	43%	0.1 ng/mL	3.65 L/kg	1.48%	158 mL/min/kg	4.92 =	–	15 min	53.1 ng·h/mL	–	–	COc1ccc(-c2c(C)nc3ccc(-c4cccc(C(F)(F)F)c4)cn23)cc1O	< 684 nM	–	–	–
91.9 µM (≈ 39.8 µg/mL)	0.1 ng/mL	–	95.9%	12.5 ng/mL	3.67 L/kg	14.5%	42.8 mL/min/kg	5.11 =	95.4 min	15 min	195 ng·h/mL	68.4%	100%	CC(C)c1nn2cnc(-c3cccc(C(F)(F)F)c3)cc2c1-c1c(F)cc(O)cc1F	< 12.2 nM	21.9 nM	8400 nM	Binding ([18]; human): 100%
